The record followed here is ChEMBL document CHEMBL4706532, “New Seco-DSP derivatives as potent chemosensitizers” (Eur J Med Chem, 2020).

Activity calls are given as the source filed them. No cut-off for these calls is given here. Where only a bound is given, the exact number is not on record here.

Series [1] deals with A2780T. As to the kind of experiment: Inhibition of P-gp mediated multidrug resistance activity in human A2780T cells assessed as increase in intracellular DOX accumulation at 10 uM incubated for 4 hrs in presence of doxorubicin by flow cytometry. It is filed as cell-based. The method in brief:
(§1)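 A2780/T cells were seeded at about 5×10^5 per well and left 24 h. […] Cells were washed three times with ice-cold PBS and resuspended in cold PBS. DOX autofluorescence was measured by flow cytometry and by fluorescence/confocal microscopy. Data are given as mean ± SD.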
(In general: In flow cytometry, cells or beads pass a laser one at a time.)

For series [2], the species on record is Homo sapiens. The series is described as follows: Stimulation of human membrane P-gp ATPase activity at 0.5 mM using MgATP as substrate preincubated with enzyme for 5 mins followed by substrate addition and measured after 120 mins by ADP-Glo luminescence assay relative to control. It is filed as cell membranes. The settings on record: time 125.0 min. In outline:
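Reactions were started with 10 μL of 25 mM MgATP and run 120 min at 37 °C. ATP detection reagent was then added, and luminescence was read after about 20 min at room temperature (P-gp-Glo). Results are mean ± SD of three independent experiments.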

For series [3], the system named is A2780T. As to the kind of experiment: Inhibition of P-gp mediated multidrug resistance activity in human A2780T cells assessed as increase in intracellular DOX accumulation at 10 uM incubated for 4 hrs in presence of doxorubicin by fluorescence microsocopy. It is filed as cell-based. In outline: as §1
The test system of series [4] is HUVEC. As to the kind of experiment: Cytotoxicity against human HUVEC cells assessed as reduction in cell viability at 10 uM incubated for 48 hrs by MTT assay. It is filed as cell-based. In outline:
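Cells plated at 3~5 × 10^3 per well and allowed 24 h before exposure to compound or DMSO (negative control) for 48 h. MTT was added for 4 h, formazan dissolved in DMSO and absorbance read at 490 nm. Inhibition was calculated relative to DMSO and blank.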

Series [5] in a line: Cytotoxicity against human HOSEC cells assessed as reduction in cell viability at 10 uM incubated for 48 hrs by MTT assay. It is filed as cell-based. The settings on record: hose. In outline:
(§2)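 Cells plated at 3~5 × 10^3 per well and allowed 24 h before exposure to compound or DMSO (negative control) for 48 h. A2780/T and KB-VIN were grown in DMEM/F12 with 10% FBS, and HUVEC, HOSEC and T29 in RPMI-1640 with 10% FBS, all at 37 °C under 5% CO₂. MTT was added for 4 h, formazan dissolved in DMSO and absorbance read at 490 nm. Inhibition was calculated relative to DMSO and blank.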
(In general: Tetrazolium assays rely on reduction of a dye to a coloured formazan, in cell work by metabolically active cells.)

Series [6] in a line: Cytotoxicity against human T29 cells assessed as reduction in cell viability at 10 uM incubated for 48 hrs by MTT assay. It is filed as cell-based. The following applies: t29, 48 h. In outline:
as §2

The subject of series [7] is A2780/Taxol. As to the kind of experiment: Cytotoxicity against human A2780T cells assessed as reduction in cell viability at 10 uM incubated for 48 hrs by MTT assay. It is filed as cell-based. The method in brief: as §2
A short description of series [8]: Reversal of multidrug resistance activity in P-gp overexpressing human A2780T cells assessed as potentiation of PTX-induced cytotoxicity by measuring reversal ratio at 10 uM incubated for 48 hrs in presence of paclitaxel by MTT assay. It is filed as functional, A2780/Taxol. In outline:
(§3)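 Resistant cells were plated at 3~5 × 10^3 per well, given 24 h, then co-treated with test compound plus a range of anticancer drug concentrations (PTX for A2780/T, VCR for KB-VIN, cisplatin for A2780/CDDP) or DMSO for 48 h. Read-out was by MTT, 4 h at 37 °C, with absorbance at 490 nm. Reversal ratio = IC50 (drug alone) / IC50 (drug with compound).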

A short description of series [9]: Reversal of multidrug resistance activity in P-gp overexpressing human KB-VIN cells assessed as potentiation of VCR-induced cytotoxicity by measuring reversal ratio at 10 uM incubated for 48 hrs in presence of VCR by MTT assay. It is filed as functional. In outline: as §3
The nature of series [10]: Reversal of multidrug resistance activity in human A2780/CDDP cells assessed as potentiation of CDDP-induced cytotoxicity by measuring reversal ratio at 10 uM incubated for 48 hrs in presence of CDDP by MTT assay. It is filed as functional. The method in brief:
as §3

In series [11] the test system is A2780/Taxol. As to the kind of experiment: Increase in P-gp expression in human A2780T cells at 10 uM incubated for 48 hrs by western blot analysis. It is filed as functional, cell-based. The method in brief:
(§4)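 A2780/T cells (about 5×10^5 per well) were allowed 24 h, then treated with compound at 10 µM for 48 h at 37 °C. Cells were lysed in RIPA buffer with 1 mM PMSF. Lysates (20 µg protein) were run on 12% SDS-PAGE and transferred to PVDF. Blots were blocked in 3% BSA and probed overnight at 4 °C with anti-P-gp or GAPDH antibody (1:1000), then with HRP secondary (1:10000) for 1 h. Detection was by ECL with densitometry.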
A general note: In western blotting, separated proteins are transferred to a membrane and probed.

Series [12] can be described thus: Cytotoxicity against human KB-VIN cells assessed as reduction in cell viability at 10 uM incubated for 48 hrs by MTT assay. It is filed as cell-based. The method in brief:
as §2

A short description of series [13]: Reversal of multidrug resistance activity in P-gp overexpressing human A2780T cells assessed as potentiation of PTX-induced cytotoxicity by measuring reversal ratio at 1 uM incubated for 48 hrs in presence of paclitaxel by MTT assay. It is filed as functional, A2780/Taxol. The method in brief: as §3
Series [14] relates to A2780/Taxol. The series is described as follows: Decrease in P-gp expression in human A2780T cells at 10 uM incubated for 48 hrs by western blot analysis. It is filed as functional, cell-based. The method in brief:
as §4

Series [15] in a line: Reversal of multidrug resistance activity in P-gp overexpressing human A2780T cells assessed as potentiation of PTX-induced cytotoxicity by measuring reversal ratio at 200 nM incubated for 48 hrs in presence of paclitaxel by MTT assay.

Regarding `COc1ccc(CCN(C)CCCC(C#N)(c2ccc(OC)c(OC)c2)C(C)C)cc1OC` (centres undefined), the inhibition result in series [1] and in series [3] was “Active” in each case. Moreover, the fold change (FC) in series [2] amounted to 1.8.
Consider `CCOc1ccc2c(=O)cc(CC)oc2c1COC(=O)/C=C/c1ccccc1`, for which the Activity entry in series [4], in series [5], in series [6], in series [7] and in series [12] was “Non-Toxic” in each case. In addition, the Ratio in series [8] stood at 503; in [9] it was 633; in series [10], 0.92; in series [13], 4.24; in series [15] it was 1.05. The outcome in [11] was inactive. For the same compound, the inhibition entry in series [1] and in series [3] was “Active” each time. The same compound gave a fold change (FC) in series [2] of 1.2. Moreover, the inhibition result in [14] was “inactive”.
In the case of `CCc1cc(=O)c2ccc(OC(C)C)c(COC(=O)/C=C/c3ccc(OC)cc3)c2o1`, the Activity entry in series [4], in series [5], in series [6], in series [7] and in [12] was “Non-Toxic” throughout. For the same compound, the results for the Ratio in series [8], in [9] and in series [10] were 490, 342 and 0.97, respectively.
Regarding `CCc1cc(=O)c2ccc(OC)c(COC(=O)c3cc(OC)c(OC)c(OC)c3)c2o1`, the Activity result in series [4], in series [5], in series [6], in series [7] and in [12] was “Non-Toxic” throughout. Besides, the figures for the Ratio in series [8], in [9] and in [10] were 537, 424 and 0.81, respectively.
With `CCOc1ccc2c(=O)cc(CC)oc2c1COC(=O)c1cc(OC)c(OC)c(OC)c1`, the Activity result in series [4], in series [5], in [6], in [7] and in [12] was “Non-Toxic” each time. Also, the Ratio was 457 in series [8], 248 in series [9] and 1.05 in series [10].
Consider `CCOc1ccc2c(=O)cc(CC)oc2c1COC(=O)/C=C/c1ccc(OC)cc1`, for which the Activity result in series [4] is recorded as “Non-Toxic”; in series [5], “Non-Toxic”; in series [6], “Non-Toxic”; in series [7], “Toxic”; in series [12] it was “Non-Toxic”. The Ratio is listed as above 1471 in series [8]; 299 in series [9]; 0.88 in series [10]; 128 in series [13]; 1.05 in series [15]. Moreover, the result in series [11] was inactive. Besides, the inhibition entry in series [1] and in series [3] was “Active” each time. The fold change (FC) in [2] stood at 1.2. In series [14], the inhibition result is “inactive”.
In the case of `CCc1cc(=O)c2ccc(OC(C)C)c(COC(=O)Cc3cc(OC)c(OC)c(OC)c3)c2o1`, the Activity result in series [4], in [5], in [6], in [7] and in [12] was “Non-Toxic” in each case. Moreover, the Ratio in [8] was 576; in series [9], 604; in [13] it was 3.97; in series [15] it was 1.05. For the same compound, the outcome in series [11] was inactive. The inhibition entry in series [1] and in series [3] was “Active” each time. This compound also displayed a fold change (FC) in series [2] of 1.2. For the same compound, the inhibition result in [14] is “inactive”.
Consider `CCOc1ccc2c(=O)cc(CC)oc2c1COC(=O)Cc1cc(OC)c(OC)c(OC)c1`, for which the Activity entry in [4], in [5], in [6], in [7] and in series [12] was “Non-Toxic” each time. Also, the Ratio in [8] stood at 677; in series [9], 628; in series [10] it was 0.97; in series [13], 4.13; in series [15], 1.05. Also, the result in series [11] was inactive. The inhibition entry in series [1] and in series [3] was “Active” each time. Besides, the fold change (FC) in series [2] is 1.2. Further, the inhibition entry in series [14] is “inactive”.
With `CCc1cc(=O)c2ccc(OC(C)C)c(COC(=O)/C=C/c3ccccc3)c2o1`, the Activity entry in series [4], in series [5], in [6], in [7] and in series [12] was “Non-Toxic” in each case. The Ratio in series [8] worked out at 685; in [9], 466; in series [10], 0.81.
